Data as given in ChEMBL document CHEMBL1155292, “Synthesis, analgesic and anti-inflammatory activities evaluation of some bi-, tri- and tetracyclic condensed pyrimidines” (Eur J Med Chem, 2009).

Experiments:
Rattus norvegicus [1] = assay: Antiinflammatory activity in albino rat assessed as inhibition of carrageenan-induced paw edema at 0.029 mmol/kg, po after 4 hrs relative to control; type: functional
Summary of the method: (§1)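 Adult albino rats of either sex, 120–150 g, six per group. Compounds at 0.029 mmol/kg suspended in saline with a few drops of Tween 80 and given by oral stomach tube. After 1 h, 0.1 ml of freshly prepared 1% carrageenan in saline injected subplantar into the right hind paw. Paw thickness measured at 1–4 h; % edema inhibition versus control; mean ± SEM; ANOVA.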

Rattus norvegicus [2] = assay: Antiinflammatory activity in albino rat assessed as inhibition of carrageenan-induced paw edema at 0.029 mmol/kg, po after 4 hrs relative to indomethacin; type: functional
Summary of the method: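 Rat carrageenan paw edema: oral 0.029 mmol/kg in saline/Tween 80, 1 h before subplantar 0.1 ml 1% carrageenan into the right hind paw; six rats per group. Potency is % inhibition of the test compound divided by % inhibition of indomethacin at 4 h.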

Rattus norvegicus [3] = assay: Gastrointestinal toxicity in albino rat assessed as ulcerogenic index at 0.029 mmol/kg, po after 5 hrs; type: organism-based; details: in vivo
Summary of the method: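 Adult albino rats of either sex (120–150 g), 6 per group, got the test compounds orally by stomach tube as a suspension in saline with a few drops of tween 80. They were the same rats used in the carrageenan paw-edema test. Stomachs were then opened along the great curvature and examined for lesions or bleeding. Ulceration was recorded as the number of rats with ulcers out of 6.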

Rattus norvegicus [4] = assay: Antiinflammatory activity in albino rat assessed as inhibition of carrageenan-induced paw edema at 0.029 mmol/kg, po after 3 hrs relative to control; type: functional; summary of the method: as §1
Mus musculus [5] = assay: Analgesic activity in albino mouse assessed as decrease in acetic acid-induced writhing at 14.37 mg/kg, po administered 1 hr prior to acetic acid challenge relative to control; type: functional
Summary of the method: (§2)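 Albino mice of either sex, 18–22 g, six per group. Test agents suspended in saline with a few drops of Tween 80 and given by oral stomach tube; controls handled identically without drug. After 1 h, 0.3 ml of 1% acetic acid ip. Writhing contractions counted for 30 min, starting 5 min after injection. % protection versus control mean; mean ± SEM; one-way ANOVA with post hoc test.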

Rattus norvegicus [6] = assay: Antiinflammatory activity in albino rat assessed as inhibition of carrageenan-induced paw edema at 0.029 mmol/kg, po after 2 hrs relative to control; type: functional; summary of the method: as §1
Rattus norvegicus [7] = assay: Antiinflammatory activity in albino rat assessed as inhibition of carrageenan-induced paw edema at 0.029 mmol/kg, po after 1 hr relative to control; type: functional; summary of the method: as §1
Mus musculus [8] = assay: Analgesic activity in albino mouse assessed as decrease in acetic acid-induced writhing at 1 mg/kg, po administered 1 hr prior to acetic acid challenge; type: functional; summary of the method: as §2
Mus musculus [9] = assay: Analgesic activity in po dosed albino mouse assessed as decrease in acetic acid-induced writhing administered 1 hr prior to acetic acid challenge; type: functional, organism-based; summary of the method: as §2
Mus musculus [10] = assay: Analgesic activity in albino mouse assessed as decrease in acetic acid-induced writhing at 0.4 mg/kg, po administered 1 hr prior to acetic acid challenge; type: functional; summary of the method: as §2
Mus musculus [11] = assay: Analgesic activity in albino mouse assessed as decrease in acetic acid-induced writhing at 4 mg/kg, po administered 1 hr prior to acetic acid challenge; type: functional; summary of the method: as §2
Mus musculus [12] = assay: Analgesic activity in albino mouse assessed as decrease in acetic acid-induced writhing at 10.86 mg/kg, po administered 1 hr prior to acetic acid challenge relative to control; type: functional; summary of the method: as §2
Mus musculus [13] = assay: Analgesic activity in albino mouse assessed as decrease in acetic acid-induced writhing at 0.8 mg/kg, po administered 1 hr prior to acetic acid challenge; type: functional; summary of the method: as §2
Mus musculus [14] = assay: Analgesic activity in albino mouse assessed as decrease in acetic acid-induced writhing at 2 mg/kg, po administered 1 hr prior to acetic acid challenge; type: functional; summary of the method: as §2
Mus musculus [15] = assay: Analgesic activity in albino mouse assessed as decrease in acetic acid-induced writhing at 8 mg/kg, po administered 1 hr prior to acetic acid challenge; type: functional; summary of the method: as §2
Mus musculus [16] = assay: Analgesic activity in albino mouse assessed as decrease in acetic acid-induced writhing at 10.39 mg/kg, po administered 1 hr prior to acetic acid challenge relative to control; type: functional; summary of the method: as §2
Mus musculus [17] = assay: Analgesic activity in albino mouse assessed as decrease in acetic acid-induced writhing at 12.4 mg/kg, po administered 1 hr prior to acetic acid challenge relative to control; type: functional; summary of the method: as §2
Mus musculus [18] = assay: Analgesic activity in albino mouse assessed as decrease in acetic acid-induced writhing at 13 mg/kg, po administered 1 hr prior to acetic acid challenge relative to control; type: functional; summary of the method: as §2
Mus musculus [19] = assay: Analgesic activity in albino mouse assessed as decrease in acetic acid-induced writhing at 15.26 mg/kg, po administered 1 hr prior to acetic acid challenge relative to control; type: functional; summary of the method: as §2
Rattus norvegicus [20] = assay: Antiinflammatory activity in albino rat assessed as inhibition of carrageenan-induced paw edema at 20 mg/kg, po; type: functional
Summary of the method: (§3)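 Rat carrageenan paw edema with oral dosing at 10, 15, 20 and 25 mg/kg, suspended in saline with Tween 80, 1 h before subplantar 0.1 ml 1% carrageenan into the right hind paw. % edema inhibition versus control at each dose; IC50 (mg/kg) derived from these four doses.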

Mus musculus [21] = assay: Analgesic activity in albino mouse assessed as decrease in acetic acid-induced writhing at 11.66 mg/kg, po administered 1 hr prior to acetic acid challenge relative to control; type: functional; summary of the method: as §2
Rattus norvegicus [22] = assay: Antiinflammatory activity in albino rat assessed as inhibition of carrageenan-induced paw edema at 25 mg/kg, po; type: functional; summary of the method: as §3
Rattus norvegicus [23] = assay: Antiinflammatory activity in albino rat assessed as inhibition of carrageenan-induced paw edema at 15 mg/kg, po; type: functional; summary of the method: as §3
Rattus norvegicus [24] = assay: Antiinflammatory activity in po dosed albino rat assessed as inhibition of carrageenan-induced paw edema; type: functional, organism-based
Summary of the method: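 Adult albino rats of either sex, 120–150 g, groups of 6. Compound suspended in saline with a few drops of tween 80, given by oral stomach tube 1 h before subplantar injection of freshly prepared 1% carrageenan (0.1 ml) in saline into right hind paw. Paw thickness read at 1–4 h; % edema inhibition versus carrageenan control; mean ± SEM, one-way ANOVA with post hoc test.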

Rattus norvegicus [25] = assay: Antiinflammatory activity in albino rat assessed as inhibition of carrageenan-induced paw edema at 10 mg/kg, po; type: functional; summary of the method: as §3
Mus musculus [26] = assay: Analgesic activity in albino mouse assessed as decrease in acetic acid-induced writhing at 12.65 mg/kg, po administered 1 hr prior to acetic acid challenge relative to control; type: functional; summary of the method: as §2

`CCOC(=O)c1cnn(-c2nc(-c3ccccc3)nc3c2C2CCCN2C(=O)N3c2ccccc2)c1N` (configuration not stated) was tested, and the inhibition in vivo at 29 µmol/kg (Rattus norvegicus [1]) was 11.2%, the relative potency at 29 µmol/kg (Rattus norvegicus [2]) was 0.4 and the UI (Rattus norvegicus [3]) was “Non-toxic”. It also gave an inhibition in vivo at 29 µmol/kg (Rattus norvegicus [4]) of 23.7%, an inhibition in vivo at 14.37 mg/kg (Mus musculus [5]) of 74.8% and an inhibition in vivo at 29 µmol/kg (Rattus norvegicus [6]) of 18.2%. It also gave an inhibition in vivo at 29 µmol/kg (Rattus norvegicus [7]) of 6.74%.

In the case of `CCN1C(=S)N2CCCC2C2=C1NC(c1ccc(OC)c(O)c1)NC2=O` (configuration not stated), the inhibition in vivo at 1 mg/kg (Mus musculus [8]) is reported as 86.9%, the inhibition in vivo at 29 µmol/kg (Rattus norvegicus [1]) is reported as 3.09% and the IC50 (Mus musculus [9]) is reported as 0.359 mg/kg. The relative potency at 29 µmol/kg (Rattus norvegicus [2]) was 0.11, the inhibition in vivo at 0.4 mg/kg (Mus musculus [10]) was 53.6% and the inhibition in vivo at 4 mg/kg (Mus musculus [11]) was 95.3%. For the same compound, the inhibition in vivo at 29 µmol/kg (Rattus norvegicus [4]) was 2.89%, the inhibition in vivo at 29 µmol/kg (Rattus norvegicus [6]) was 9.12% and the inhibition in vivo at 10.86 mg/kg (Mus musculus [12]) was 98.7%. For the same compound, the inhibition in vivo at 0.8 mg/kg (Mus musculus [13]) was 76%, the inhibition in vivo at 2 mg/kg (Mus musculus [14]) was 92% and the inhibition in vivo at 29 µmol/kg (Rattus norvegicus [7]) was 22.4%. The inhibition in vivo at 8 mg/kg (Mus musculus [15]) was 97%.

Work on `CCN1C(=S)N2CCCC2C2=C1NC(c1ccc(OC)cc1)NC2=O` (configuration not stated) yielded an inhibition in vivo at 29 µmol/kg (Rattus norvegicus [1]) of 14.9%, an inhibition in vivo at 10.39 mg/kg (Mus musculus [16]) of 85% and a relative potency at 29 µmol/kg (Rattus norvegicus [2]) of 0.54. The inhibition in vivo at 29 µmol/kg (Rattus norvegicus [4]) was 10.8%, the inhibition in vivo at 29 µmol/kg (Rattus norvegicus [6]) was 9.12% and the inhibition in vivo at 29 µmol/kg (Rattus norvegicus [7]) was 10.1%.

`O=C1N(c2ccccc2)c2nc(-c3ccccc3)nc(N3CCOCC3)c2C2CCCN12` (configuration not stated) was tested, and the inhibition in vivo at 29 µmol/kg (Rattus norvegicus [1]) was 11.2%, the relative potency at 29 µmol/kg (Rattus norvegicus [2]) was 0.4 and the UI (Rattus norvegicus [3]) was “Non-toxic”. It also gave an inhibition in vivo at 12.4 mg/kg (Mus musculus [17]) of 67%, an inhibition in vivo at 29 µmol/kg (Rattus norvegicus [4]) of 18.7% and an inhibition in vivo at 29 µmol/kg (Rattus norvegicus [6]) of 19%. It also gave an inhibition in vivo at 29 µmol/kg (Rattus norvegicus [7]) of 11.2%.

Work on `N#Cc1cnn(-c2nc(-c3ccccc3)nc3c2C2CCCN2C(=O)N3c2ccccc2)c1N` (configuration not stated) yielded an inhibition in vivo at 29 µmol/kg (Rattus norvegicus [1]) of 6.82%, an inhibition in vivo at 13 mg/kg (Mus musculus [18]) of 76.8% and a relative potency at 29 µmol/kg (Rattus norvegicus [2]) of 0.24. It also gave an inhibition in vivo at 29 µmol/kg (Rattus norvegicus [4]) of 9.37%, an inhibition in vivo at 29 µmol/kg (Rattus norvegicus [6]) of 9.92% and an inhibition in vivo at 29 µmol/kg (Rattus norvegicus [7]) of 12.3%.

`Cc1ccc(S(=O)(=O)NNc2nc(-c3ccccc3)nc3c2C2CCCN2C(=O)N3c2ccccc2)cc1` (configuration not stated) was tested, and the inhibition in vivo at 29 µmol/kg (Rattus norvegicus [1]) was 21.7%, the relative potency at 29 µmol/kg (Rattus norvegicus [2]) was 0.79 and the inhibition in vivo at 29 µmol/kg (Rattus norvegicus [4]) was 23.1%. It also gave an inhibition in vivo at 29 µmol/kg (Rattus norvegicus [6]) of 16.6%, an inhibition in vivo at 15.26 mg/kg (Mus musculus [19]) of 76.6% and an inhibition in vivo at 29 µmol/kg (Rattus norvegicus [7]) of 22.4%.

For `CCCNc1nc(-c2ccccc2)nc2c1C1CCCN1C(=O)N2c1ccccc1` (configuration not stated), the inhibition in vivo at 20 mg/kg (Rattus norvegicus [20]) was 63.3%, the inhibition in vivo at 29 µmol/kg (Rattus norvegicus [1]) was 36.6% and the relative potency at 29 µmol/kg (Rattus norvegicus [2]) was 1.34. For the same compound, the inhibition in vivo at 11.66 mg/kg (Mus musculus [21]) was 69.6%, the inhibition in vivo at 29 µmol/kg (Rattus norvegicus [4]) was 30.9% and the inhibition in vivo at 25 mg/kg (Rattus norvegicus [22]) was 69%. It also gave an inhibition in vivo at 15 mg/kg (Rattus norvegicus [23]) of 41.6%, an inhibition in vivo at 29 µmol/kg (Rattus norvegicus [6]) of 25.6% and an inhibition in vivo at 29 µmol/kg (Rattus norvegicus [7]) of 13.5%. For the same compound, the IC50 (Rattus norvegicus [24]) was 16.5 mg/kg and the inhibition in vivo at 10 mg/kg (Rattus norvegicus [25]) was 27.6%.

Compound `Cc1cc(C)n(-c2nc(-c3ccccc3)nc3c2C2CCCN2C(=O)N3c2ccccc2)n1` (configuration not stated) has an inhibition in vivo at 29 µmol/kg (Rattus norvegicus [1]) of 17.4%, an inhibition in vivo at 12.65 mg/kg (Mus musculus [26]) of 76.6% and a relative potency at 29 µmol/kg (Rattus norvegicus [2]) of 0.63. For the same compound, the inhibition in vivo at 29 µmol/kg (Rattus norvegicus [4]) was 20.9%, the inhibition in vivo at 29 µmol/kg (Rattus norvegicus [6]) was 20.7% and the inhibition in vivo at 29 µmol/kg (Rattus norvegicus [7]) was 17.9%.
